Compound activity from PubChem BioAssay.
NadD inh = inhibitors of Staphylococcus aureus NadD; purified NadD enzyme, colorimetric absorbance read-out; inhibition, % at 20 µM; actives 0.78% (n = 360,000); in the data active = inhibition above about 26%
PP1 inh = counter-screen for PP5 inhibitors: inhibitors of human PP1-alpha; inhibition, % at 6.7 µM; purified PP1alpha, OMFP fluorescence; actives 0.9% (n = 320,000); P62136;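 active = inhibition above the mean inhibition of all tested compounds plus 3 SD, computed separately for each screening campaign, cut at about 15% in these data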
Target sequence (P62136 whole entry, looked up): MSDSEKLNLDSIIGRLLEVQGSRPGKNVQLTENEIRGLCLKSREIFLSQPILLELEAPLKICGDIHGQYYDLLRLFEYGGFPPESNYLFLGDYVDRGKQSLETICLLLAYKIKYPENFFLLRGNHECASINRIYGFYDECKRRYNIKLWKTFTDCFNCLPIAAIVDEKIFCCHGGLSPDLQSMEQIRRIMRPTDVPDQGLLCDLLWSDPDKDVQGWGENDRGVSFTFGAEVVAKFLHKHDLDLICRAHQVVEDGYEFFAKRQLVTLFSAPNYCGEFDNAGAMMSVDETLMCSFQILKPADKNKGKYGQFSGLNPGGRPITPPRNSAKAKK
CSN inh = CSN deneddylation inhibition. Q92905. Purified CSN, SCF-Nedd8-OG deneddylation, fluorescence polarization. inhibition, % at 12.5 µM. actives 0.38% (n = 360,000). AID 651999;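 active = pattern-corrected inhibition above about 35%, with an unprinted fluorescence ratio check between 0.5 and 1.5, limit read from the data, passing the limit was not always enough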;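 note: 0% = enzyme with substrate and 100% = substrate without enzyme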
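test system = HEK293T-derived human Csn5 enzyme | amount = 0.24 nM Csn5 enzyme, final concentration | medium = Tris/NaCl/DTT buffer, pH 7.5 | schedule = 90 min reaction at room temperature | signal = FP | evaluation = inhibition of Csn5 cleavage, % | compound dosing = single dose of 12.5 µM compound with 0.25% DMSO | probe or stimulus = 10 nM SCFSkp2-Nedd8OG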
HNF4A DNA FP = change in binding of human HNF4 alpha to DNA; HNF4a-FITC DNA binding, fluorescence polarization, 1 h; activity change, % at 10 µM; actives 0.3% (n = 360,000); AID 1224865; in the data active = activity change above about 30%, passing the limit was not always enough
TPT1 inh = blocks Candida albicans tRNA 2'-phosphotransferase; actives 0.81% (n = 300,000); inhibition, % at 5 µM; AID 1962; recombinant caTPT1, FP RNA substrate dephosphorylation;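 active = inhibition above the mean of all tested compounds plus 3 SD, set per screening campaign, cut at about 24% in these data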;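 note: plate controls were DMSO alone for no effect and ferristatin control at 100 nM for full effect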
Rpn11 inh = blocks the human proteasome subunit Rpn11; human 26S proteasome, Ub4-pepOG fluorescence polarization; 20S core pre-blocked with epoxomicin; inhibition, % at 20 µM; actives 0.59% (n = 360,000); AID 588493;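 active = inhibition at 20 µM, scaled to each plate's controls, above about 33%, limit read from the data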
* hit, by the source's call; x = no result given. Sampled rows, rich in hits. Any-hit rate of the full collection: about 2.7%.

SMILES	NadD inh	PP1 inh	CSN inh	HNF4A DNA FP	TPT1 inh	Rpn11 inh
Cc1nn(-c2ccccc2)c(Cl)c1/C=N/Nc1nc2ccccc2[nH]1	3	1	4	68*	1	-2
Fc1cccc(Cl)c1CNc1ccc(N2CCCC2)cc1	12	17*	-1	4	3	-3
O=C1c2ccccc2[C@@H]2C[C@@H](O)[C@H](Nc3cccc(C(F)(F)F)c3)CCN12	0	x	1	0	x	-2
CC(C)C[C@H](NC(=O)c1nc[nH]c1C(=O)N[C@@H](CC(C)C)C(=O)OC(C)(C)C)C(=O)OCc1ccccc1	x	6	x	x	-3	x
Cc1ccc(S(=O)(=O)NC(=O)Nc2ccc(Cl)cn2)cc1	8	1	-1	0	-6	-5
N#CC1=C(N)n2c(s/c(=C\c3ccco3)c2=O)=C(C#N)C1c1ccco1 (centres undefined)	50*	5	55	-24	15	18
COc1ccc(OCC(=O)N/N=C/C(C)=C/c2ccco2)c(Br)c1	1	17*	10	4	4	2
O=C(CSc1nnc(SCc2cccc3ccccc23)s1)N/N=C/c1c[nH]c2ccccc12	21	3	-5	1	-3	3
CCOC(=O)c1ccc(NC(=O)Nc2ccc3c4c(cccc24)C(=O)N3CC)cc1	-6	-7	25	68*	5	x
CC(C)C[C@H]1CNC(=S)N1CC1CCCN1C[C@H](Cc1ccc(O)cc1)N1C[C@H](Cc2ccccc2)N(CC2CCCCCC2)C1=S (some centres undefined)	22	x	0	2	x	1
CCCC1=NN2C(=N)/C(=C\c3cc(C)n(-c4cc(C)cc(C)c4)c3C)C(=O)N=C2S1	37*	10	9	2	3	19
CCN=C1NN=C(c2ccc(C)cc2)CS1	1	1	3	14	20	41*
O=c1c2ccccc2nc(N/N=C/c2c(O)ccc3ccccc23)n1O	18	18*	1	-3	1	20
O=C(CCSc1nc2ccccc2s1)N/N=C/c1c(O)ccc2ccccc12	30*	11	2	8	3	29
CC(=O)NC(c1ccco1)c1cc(Cl)c2cccnc2c1O (centres undefined)	6	x	1	3	x	16
CC(C)n1c(O)c(N=Nc2ccc(Cl)nn2)c2ccccc21	-1	2	44*	33	4	x
CCCn1c(N)c(N(CCOC)C(=O)c2ccc(F)cc2F)c(=O)[nH]c1=O	-1	5	3	1	-1	2
COc1ccc2c(c1)C1C=CCC1C(c1cc3c(cc1Br)OCO3)N2 (centres undefined)	44*	3	8	-9	9	9
CSc1ncccc1C(=O)N1CCCC(N2CCN(c3ccccc3F)CC2)C1 (centres undefined)	-2	-3	2	1	2	0
Cc1ccc(S(=O)(=O)CC(=O)Nc2ccc(Cl)cn2)cc1	-1	0	4	34*	-1	14
CCn1c(CNC(=O)COc2ccc(C(C)C)cc2)nnc1SCC(=O)NC1CCCCC1C (centres undefined)	9	-4	70*	3	-3	-2
Cc1ccc2nc(/C(C#N)=C\c3cc(C)n(-c4cccc([N+](=O)[O-])c4)c3C)[nH]c2c1	29*	9	6	1	3	-6
COc1ccc(NC(=O)C2CCCNC2=O)cc1 (centres undefined)	-3	x	2	2	x	6
O=S(=O)(Cc1noc(-c2ccc(Cl)cc2)n1)Cc1ccco1	-6	-2	38*	14	1	17
COc1cccc(/C=N/Nc2nc(Nc3ccc([N+](=O)[O-])cc3)nc(N3CCCC3)n2)c1O	35*	16*	-11	-2	-6	2
SMILES	NadD inh	PP1 inh	CSN inh	HNF4A DNA FP	TPT1 inh	Rpn11 inh
CC(C)c1ccc(CN2CCSCC2)cc1	-4	2	-2	4	0	2
O=C(O)CN1C(=O)/C(=C2\C(=O)N(Cc3ccccc3Cl)c3ccccc32)SC1=S	26*	-1	3	2	0	2
CCOC(=O)c1cc(-c2ccc(N3CCOCC3)cc2)nn1-c1ccc(F)cc1F	5	17*	-1	0	-4	0
COC(=O)c1ccc(C2Nc3cccc4cccc(c34)N2)cc1	40*	-3	-14	1	-2	-8
CCOc1ccc(NC(=O)Cn2cncc2-c2ccc([N+](=O)[O-])cc2)cc1	-5	5	4	2	3	-2
COc1cc(/C=N/Nc2cccc(C)c2)cc(Br)c1O	26*	x	4	-2	x	-1
Cc1cc(-c2ccc(S(=O)(=O)NCc3ccc(Cl)cc3)cc2)on1	-4	x	-2	3	x	5
O=C(NNC(=O)c1ccc2ccccc2c1)c1cccc(Cl)c1	-1	x	4	-1	x	1
O=C(NCCO)c1ccc2nc(-c3ccco3)c(-c3ccco3)nc2c1	-1	2	22	-17	-12	-14
O=C(OC[C@H]1O[C@@H](OC(=O)c2cc(O)c(O)c(OC(=O)c3cc(O)c(O)c(O)c3)c2)[C@H](OC(=O)c2cc(O)c(O)c(OC(=O)c3cc(O)c(O)c(O)c3)c2)[C@@H](OC(=O)c2cc(O)c(O)c(OC(=O)c3cc(O)c(O)c(O)c3)c2)[C@@H]1OC(=O)c1cc(O)c(O)c(OC(=O)c2cc(O)c(O)c(O)c2)c1)c1cc(O)c(O)c(OC(=O)c2cc(O)c(O)c(O)c2)c1	x	82*	x	x	-4	x
CC(=O)N1C[C@H]2CON(C)[C@H]2C[C@H]1c1ccc(-c2ccc(C#N)cc2)cc1	-5	x	-5	1	x	0
Cc1ccc2oc(C(=O)NCC(c3ccco3)N(C)C)c(C)c2c1 (centres undefined)	-8	-1	4	2	-2	0
CCCC(=O)N1CCCC1(C)C(=O)N(C)Cc1cccc2ccccc12 (centres undefined)	5	x	0	-2	x	-8
CCOC(=O)C(=O)Nc1nc(-c2ccc3c(c2)CCN3C(=O)C2CC2)c(C)s1	7	4	2	1	-1	2
CCc1ccccc1N(C(=O)c1snc(C(N)=O)c1N)C(C(=O)NCC1CCCO1)c1c[nH]c2ccccc12 (centres undefined)	6	1	-2	-4	-1	6
C#CCOCCOCCOCCNc1nc(N2CCN(C(=O)CCCCCCCCCCNC(=O)[C@H](CCCCN)n3cc(CCCC(=O)O)nn3)CC2)nc(N2CCN(C(=O)CCCCCCCCCCNC(=O)[C@@H]([C@H](C)O)n3cc(C)nn3)CC2)n1	9	3	-3	4	-2	-3
CC(C)(C)c1ccc(OCc2ccc(C(=O)N/N=C/c3ccc(O)c(O)c3)cc2)cc1	72*	3	-10	-1	0	-6
CCN1C(=O)c2cccc3c(NC(=O)c4ccc(S(=O)(=O)N(C)C)cc4)ccc1c23	8	-2	-1	2	10	8
CCCN(CC(=O)Nc1ccccc1C)CC(=O)Nc1ccc(Br)cc1F	-7	3	-1	-4	1	0
COc1cc2c(cc1OC)C(c1ccc(-c3cc(Cl)ccc3Cl)o1)=NCC2	5	2	6	38*	22	-42
COc1ccc(C)cc1Nc1n[n+](-c2ccccc2)c(-c2c(OC)ccc3ccccc23)s1	9	11	-3	-1	-1	0
Oc1c(CN2CCOCC2)cc(COCc2ccccc2)c2cccnc12	-7	16*	1	1	1	18
O=C(CSc1ccc2nnc(CCNC(=O)c3ccccc3)n2n1)NCc1ccc(F)cc1	-3	-4	4	3	-1	0
